Screens: PubChem, The Scripps Research Institute Molecular Screening Center
Only some compounds are listed: those with a hit (about 3.3% of all), similar ones and a draw of the others.
TDP2 absorb – human TDP2 enzyme inhibitors, primary screen, biochemical, epi absorbance, recombinant enzyme; Tyrosyl-DNA phosphodiesterase 2 (Homo sapiens), O95551; T5PNP hydrolysis, p-nitrophenol absorbance 415 nm; inhibition, % at 12.8 µM; actives 0.34% (n = 370,000);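 active = inhibition above the mean of all tested compounds plus 3 SD, set per campaign, cut at about 25% in these data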;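 also: 0% = DMSO with enzyme and 100% = buffer with substrate but no TDP2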
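test system = human TDP2 enzyme | input = TDP2 enzyme at 120 nM final | medium = 50 mM Tris-HCl pH 7.5 with Mg2+, KCl, DTT, BSA | also added = T5PNP substrate, 5 mM | times = 2 h at 37 °C | technique = epi absorbance | benchmarks = high control without enzyme, low control DMSO plus TDP2 | replication = each compound tested once, singlicate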
LEDGF integ inh – blockers of LEDGF/p75-dependent integrase strand transfer – biochemical, TR-FRET, high throughput, primary screen. HIV-1 integrase (with human LEDGF/p75). TR-FRET IN-LEDGF/p75 DNA integration, Eu/Cy5. actives 0.64% (n = 370,000). inhibition, % at 3.7 µM. AID 743269, 2014;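 active = inhibition above the screen-wide mean plus 3 SD, cut at about 13% in these data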;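 also: signal is the Cy5 over europium emission ratio at 671 and 618 nm; 0% = plate median of compound wells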
PRMT1 FP inh – PRMT1 methyltransferase inhibitors, primary screen, biochemical, fluorescence polarization; recombinant PRMT1, activity-based probe fluorescence polarization; Protein arginine N-methyltransferase 1 (Homo sapiens), Q99873; actives 1.3% (n = 370,000); inhibition, % at 2.79 µM;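 active = inhibition above about 21% made by adding two undisclosed values, limit read from the data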
UHRF1 MBD2 ctr – UHRF1 methylated DNA binding inhibitors, primary screen, counter-screen for MBD2 inhibitor project, biochemical, TR-FRET, human UHRF1, single concentration | E3 ubiquitin-protein ligase UHRF1 (Homo sapiens), Q96T88 | UHRF1 binding to methylated oligo | inhibition, % at 4.4 µM | actives 0.75% (n = 370,000) | AID 687016, 2013;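 also: UHRF1 SRA domain binding a hemimethylated CpG hairpin DNA probe; 0% = median of test compound wells and 100% = reference inhibitor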
MBD2 inh – inhibitors of MBD2 binding to methylated DNA, primary screen, biochemical, TR-FRET, DNA-binding domain, human. MBD2 binding to methylated oligonucleotide. inhibition, % at 4.4 µM. actives 0.31% (n = 370,000). AID 686964, 2013; in the data active = inhibition above about 13%
SIAE primary – human SIAE inhibitors, primary screen, biochemical, fluorescence polarization, FP-Rh probe, 1536-well HTS; Sialate O-acetylesterase (Homo sapiens), Q9HAT2; SIAE FP-Rh probe binding; inhibition, % at 9.66 µM; actives 0.69% (n = 370,000); AID 1053197, 2014;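 active = inhibition above a cutoff: mean of compounds within the control limits plus 3 SD of those, cut at about 17% in these data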;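 also: 0% = plate median of compound wells and 100% = probe without SIAE protein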
Target sequence (Q9HAT2 whole entry, looked up): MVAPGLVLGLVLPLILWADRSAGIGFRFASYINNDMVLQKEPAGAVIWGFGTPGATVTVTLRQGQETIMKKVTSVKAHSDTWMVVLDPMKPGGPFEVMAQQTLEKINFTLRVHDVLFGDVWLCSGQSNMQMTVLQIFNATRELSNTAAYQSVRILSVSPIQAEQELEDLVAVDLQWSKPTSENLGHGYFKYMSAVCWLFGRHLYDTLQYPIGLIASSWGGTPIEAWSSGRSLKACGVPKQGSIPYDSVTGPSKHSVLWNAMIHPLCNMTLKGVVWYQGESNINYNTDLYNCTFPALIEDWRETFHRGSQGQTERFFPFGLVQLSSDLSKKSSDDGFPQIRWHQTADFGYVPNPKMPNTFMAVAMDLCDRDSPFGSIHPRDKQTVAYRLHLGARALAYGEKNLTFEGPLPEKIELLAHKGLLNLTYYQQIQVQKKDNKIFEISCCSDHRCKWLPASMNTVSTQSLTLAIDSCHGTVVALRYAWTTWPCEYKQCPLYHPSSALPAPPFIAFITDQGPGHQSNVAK
UHRF1 DNA bind – UHRF1 methylated DNA binding inhibitors, counter-screen for MBD2 inhibitor project, biochemical, TR-FRET, human UHRF1 | UHRF1 binding to methylated oligonucleotide | inhibition, % at 4.4 µM | actives 25% (n = 1,000) | shares compounds with MBD2 inh;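 also: UHRF1 SRA domain binding a labeled hemimethylated CpG hairpin DNA; 0% = vehicle only and 100% = reference inhibitor with vehicle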
MBD2 confirm – inhibitors of MBD2 binding to methylated DNA, confirmation, biochemical, TR-FRET, DNA-binding domain, human. shares compounds with MBD2 inh. TR-FRET MBD2-DBD binding to methylated oligonucleotide. inhibition, % at 4.4 µM. actives 26% (n = 1,000). AID 720531, 2013; in the data active = inhibition above about 14%
The depositor's hits bear a star; nt = no result shown. Rule as the data show it, unless noted: active = inhibition above about 21%; inactive = the rest.

SMILES | TDP2 absorb | LEDGF integ inh | PRMT1 FP inh | UHRF1 MBD2 ctr | MBD2 inh | SIAE primary | UHRF1 DNA bind | MBD2 confirm
O=[N+]([O-])c1ccc(NN=Cc2cc(Br)ccc2O)nc1 | 1 | 0 | 1 | -3 | 18* | 4 | 4 | 1
COc1cccc(C(=O)n2ccc3ccc(-c4ccc5ccn(Cc6ccccc6)c5c4)cc32)c1 | -6 | 7 | -2 | -5 | -3 | -7 | nt | nt
CCN(CC)CCn1c2ccccc2c2cnc(N)c(C#N)c21 | -7 | 2 | -3 | 17 | 16* | 8 | 21* | 33*
Cc1ccc2sc(N(CCCN(C)C)C(=O)c3ccc(S(=O)(=O)N(C)Cc4ccccc4)cc3)nc2c1C | -6 | -2 | -1 | 0 | 56* | 11 | 3 | 1
Cc1ccc(CN2CCCCC(NC(=O)c3c(F)cccc3F)C2=O)cc1 (stereo not drawn) | -3 | -3 | -2 | 2 | 2 | 8 | nt | nt
COc1cc(/C=C2\S/C(=N/S(=O)(=O)Cc3ccccc3)NC2=O)c([N+](=O)[O-])cc1OC | 19 | -3 | 7 | -6 | 1 | 0 | nt | nt
C[C@H]1[C@@H](O)CC[C@@]23CCCN2C(=O)CCC[C@@H]13 | -5 | 1 | -3 | 0 | -6 | -3 | nt | nt
Cc1cc(C(=O)N2CCN(c3ncccn3)CC2)cs1 | 10 | 1 | 3 | 4 | 17* | -2 | -1 | 5
COc1cccc2nc3c(C(=O)NCCN(C)C)cccc3cc12 | 10 | 3 | 7 | -12 | 19* | 4 | -5 | 30*
COc1cccc(NC(=S)N(CCCN2CCC(C)CC2)Cc2cccs2)c1 | 10 | 2 | -1 | 1 | 0 | 9 | nt | nt
Cc1ccc(-c2c(C)c(-c3ccc(F)cc3)nc(N)c2C#N)o1 | -5 | 2 | 0 | -3 | 19* | -5 | -1 | 5
Cc1ccccc1NC(=O)N1CCC(NC(=O)C2CCCCC2)CC1 | 13 | 1 | 0 | 19 | 14* | -4 | 6 | 5
COc1ccc2nc(C)cc(Nc3ccc(N4CCN(C)CC4)cc3)c2c1 | -17 | 10 | -4 | 54* | 56* | 3 | 49* | 51*
CCCC(=O)Oc1ccc(N(C(=O)CCC)S(=O)(=O)c2cccc([N+](=O)[O-])c2)cc1 | -1 | 8 | 5 | 28* | 17* | -2 | 6 | 3
COC(=O)[C@]12C[C@H](CC(=O)N3CCCCC3)C(=O)N(Cc3ccco3)C1=C[C@H](C(C)(C)C)O[C@@H]2C | -5 | 5 | -6 | 1 | 6 | -3 | nt | nt
CCN(C(=O)CN1CCN(c2nc(-c3ccccc3)cs2)CC1)c1ccccc1C | -4 | -2 | -4 | 0 | 4 | 3 | nt | nt
COc1ccc(NC(=O)[C@@H]2CC=C[C@@H]3CCN(C4CCCCC4)C(=O)[C@@H]32)cc1 | 3 | 2 | 0 | -2 | 64* | 6 | 7 | 1
COc1ccc(CNC(=O)[C@@H](Cc2ccccc2)NC(=O)[C@H]2O[C@@H](n3ccc(=O)[nH]c3=O)[C@H](O)[C@@H]2O)cc1 | 0 | -6 | -1 | 0 | 4 | -2 | nt | nt
COC(=O)C12C=C3CC(c4ccc(OC)cc4)=C3C(=O)N1Cc1[nH]c3ccccc3c1C2 (stereo not drawn) | 2 | -3 | 0 | 4 | 1 | -3 | nt | nt
Cc1ccc(NCCN(C)C)c2c(=O)c3cc(O)ccc3sc12 | 2 | 1 | 1 | -5 | 13* | 13 | 10 | 27*
CCSC1=N/C(=C\c2ccc(-c3ccccc3[N+](=O)[O-])o2)C(=O)S1 | 4 | 1 | 15 | -8 | -4 | 11 | nt | nt
Cc1nc(SC2CC(=O)N(c3ccccc3)C2=O)nc2c1CCCC2 (stereo not drawn) | -10 | 2 | 8 | 0 | 0 | -1 | nt | nt
O=C(NCc1ccccc1)c1cc(C2CCCN(S(=O)(=O)c3cccc4cccnc34)C2)on1 (stereo not drawn) | -4 | 1 | 1 | 0 | 0 | -5 | nt | nt
COc1ccc(NC(=O)C[C@@H]2C(=O)N(c3ccc(OC)cc3)CC2(C)C)cc1 | 7 | 4 | 0 | -3 | 40* | 7 | 1 | 6
C/C(CCc1ccccc1)=N\NC(=S)NCCc1ccccc1 | 14 | 1 | 1 | 0 | -3 | -5 | nt | nt
SMILES | TDP2 absorb | LEDGF integ inh | PRMT1 FP inh | UHRF1 MBD2 ctr | MBD2 inh | SIAE primary | UHRF1 DNA bind | MBD2 confirm
CC(=O)N1c2ccccc2C(=O)NCC1C(=O)NC(C)(C)C (stereo not drawn) | 6 | 3 | 4 | -1 | 6 | 1 | nt | nt
Cc1c(Cl)cccc1NC(=O)CSCC(N)=O | -6 | -2 | 2 | 1 | 5 | -2 | nt | nt
C/C(=N\NC(=O)c1nc2ccccn2c1C)c1cccc([N+](=O)[O-])c1 | 8 | 0 | -3 | 0 | 58* | -3 | 4 | 3
Cc1ccc(C)c(S(=O)(=O)N2CCN(c3ncccn3)CC2)c1 | -5 | -2 | 0 | 3 | 15* | 9 | 8 | 3
O=C(Nc1nc(-c2ccc(Cl)s2)cs1)c1ccccc1 | 1 | 2 | -1 | -2 | 0 | -26 | nt | nt
Cn1nnnc1SCC(=O)NCc1ccccc1 | -4 | -1 | 3 | 3 | 4 | -1 | nt | nt
C#CCNC(=O)C[C@H]1C(=O)N(CCCOC)C2=CCCCC[C@]21C(=O)OC | -12 | 4 | -3 | 3 | -2 | 5 | nt | nt
CCCNC(=O)c1ccc2c(=O)n3c(-c4ccc(C)cc4)csc3nc2c1 | 2 | 2 | 3 | 16 | 15* | -2 | 0 | 7
COc1ccc(C(=O)NCCN(C)C)c2nc3ccccc3cc12 | 3 | 0 | 0 | -2 | 36* | 5 | 16 | 70*
CN1C(=O)c2cc(NC(=O)Nc3ccccc3)ccc2OC[C@H]2O[C@@H](CC(=O)N[C@H]3CCN(Cc4ccccc4)C3)CC[C@@H]21 | 5 | -2 | 3 | 5 | 8 | -3 | nt | nt
CC(=O)N1CCN(c2nnc(-c3ccccc3)c3ccccc23)CC1 | -2 | 3 | -3 | 3 | -1 | -4 | nt | nt
